A selection: hits, their analogues and other compounds. The true share with any hit is near 1.2%.
S1P3 antag – blocks the human S1P3 receptor. hit rate 0.27% among 170,000. AID 485. inhibition, % at 4.98 µM. CHO S1P3 NFAT-BLA reporter, FRET fluorescence, antagonist mode;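 active means inhibition above the plate cutoff, the mean inhibition of test wells on that plate plus 3 SD, cut at about 28% in these data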;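 further: cells challenged with S1P at its EC80 of 0.8 µM; blue over green emission ratio from cleaved BLA substrate after 4 h stimulation; 0% = S1P-stimulated wells and 100% = unstimulated DMSO-only wells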
FXIa inh – inhibitors of human coagulation factor XIa; P03951; purified FXIa, Boc-Glu-Ala-Arg-AMC fluorogenic substrate; inhibition, % at 5 µM; hit rate 0.14% among 220,000; AID 798;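 active means inhibition of at least 40%; inactive means inhibition below 40%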;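 further: fluorescence of freed AMC excited at 355 nm; 0% = enzyme without compound and 100% = no enzyme blank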
Target sequence (P03951 19-387 limits assumed): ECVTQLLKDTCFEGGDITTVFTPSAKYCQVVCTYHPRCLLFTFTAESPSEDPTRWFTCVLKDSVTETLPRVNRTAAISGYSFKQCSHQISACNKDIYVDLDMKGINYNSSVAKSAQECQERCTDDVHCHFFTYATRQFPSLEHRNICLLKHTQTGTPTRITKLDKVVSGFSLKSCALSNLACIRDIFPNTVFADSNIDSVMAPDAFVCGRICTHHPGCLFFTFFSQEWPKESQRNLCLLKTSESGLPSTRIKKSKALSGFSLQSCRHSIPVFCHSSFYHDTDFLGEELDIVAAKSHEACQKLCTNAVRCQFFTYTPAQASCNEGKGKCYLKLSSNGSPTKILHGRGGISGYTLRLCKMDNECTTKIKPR
Target sequence (P03951 388-625 limits assumed): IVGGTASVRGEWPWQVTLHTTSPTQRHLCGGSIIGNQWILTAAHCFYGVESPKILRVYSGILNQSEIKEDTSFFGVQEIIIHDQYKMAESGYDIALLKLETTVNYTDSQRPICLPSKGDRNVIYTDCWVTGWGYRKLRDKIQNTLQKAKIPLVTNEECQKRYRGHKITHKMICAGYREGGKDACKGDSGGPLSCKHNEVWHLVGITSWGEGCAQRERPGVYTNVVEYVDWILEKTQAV
FXIIa inh 1536 – inhibitors of human coagulation factor XIIa; hit rate 0.3% among 220,000; purified FXIIa, Boc-QGR-AMC fluorogenic substrate, 2 h; inhibition, % at 5 µM; in the data active means inhibition above about 40%;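 further: 0% = enzyme with no compound and 100% = blank without enzyme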
Redox H2O2 prof – compounds producing H2O2 with reducing agent – biochemical, NIH compound library profiling, artefact control for MLSCN library redox annotation, primary screen; activation, % at 10 µM; hit rate 0.03% among 200,000; DTT-dependent redox cycling H2O2, phenol red/HRP absorbance; 100% = 100 µM peroxide control, 0% = buffer;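 active means activation of at least 50% relative to the plate's high and low controls in the primary single-dose screen; inactive means activation below 50%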;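 further: compound incubated with DTT at 0.8 mM final as the reducing agent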
thrombin 1536 – blocks human thrombin protease activity | P00734 | alpha-thrombin, Boc-VPR-AMC fluorogenic substrate cleavage | AID 1046 | inhibition, % at 5 µM | hit rate 0.26% among 220,000;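 active means inhibition at or above 40%; inactive means inhibition below 40%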;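 further: 0% = enzyme with no compound and 100% = wells without enzyme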
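Material: human alpha-thrombin enzyme / Medium: pH 7.5 Tris (50 mM) with NaCl 150 mM, Tween 20 0.05% / Compound: single-point dosing at 5 µM, 0.2% DMSO / Incubation: enzyme reaction carried out at room temperature / Detection: AMC fluorescence, 355/460 nm / Read-out basis: percent inhibition scaled between no-compound controls and no-enzyme blanks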
hK5 inh – inhibitors of human kallikrein 5; Q9Y337; recombinant hK5, fluorogenic AMC substrate cleavage; inhibition, % at 5 µM; hit rate 0.59% among 210,000; AID 873;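 active means inhibition of 40% or more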;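 further: 0% = enzyme controls without compound and 100% = no-enzyme blanks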
Active calls of the source: *.

CC(=O)Nc1ccc(S(=O)(=O)NNC(=O)COc2ccc(Cl)cc2Cl)cc1 was read as S1P3 antag 20.7, FXIa inh 43.9*, FXIIa inh 1536 20.6, thrombin 1536 21.5 and hK5 inh 20.0.
For CC1OC2(OC1C)C(=O)Nc1ccccc12 (stereo not drawn) the results were FXIa inh 5.6, FXIIa inh 1536 29.5, Redox H2O2 prof 0.0, thrombin 1536 0.9 and hK5 inh -0.5.
For CC(=O)Nc1ccc(SCC(=O)N(C)C2CCS(=O)(=O)C2)cc1 (stereo not drawn) the results were S1P3 antag -7.0, FXIa inh -0.7, FXIIa inh 1536 2.2, Redox H2O2 prof -0.5, thrombin 1536 -9.4 and hK5 inh 0.8.
For CC(Sc1nnnn1-c1ccccc1)C(=O)Nc1ccc(Cl)cn1 (stereo not drawn) the results were S1P3 antag -7.7, FXIa inh 17.4, FXIIa inh 1536 2.2, Redox H2O2 prof 4.0, thrombin 1536 16.1 and hK5 inh 51.5*.
CC1CN(c2nnnn2-c2ccccc2)CC(C)O1 (stereo not drawn) was read as S1P3 antag 9.2, FXIa inh -2.9, FXIIa inh 1536 17.2, Redox H2O2 prof 0.4, thrombin 1536 23.6 and hK5 inh 66.6*.
Screening Cc1cccc(N=C2NC(=O)/C(=C\c3cccs3)S2)c1 returned S1P3 antag 6.3, FXIa inh 6.2, FXIIa inh 1536 7.4, Redox H2O2 prof -0.5, thrombin 1536 -3.3 and hK5 inh -4.0.
Screening CCc1cc2c(SCC(=O)N(C)C3CCS(=O)(=O)C3)ncnc2s1 (stereo not drawn) returned S1P3 antag -23.5, FXIa inh 51.0*, FXIIa inh 1536 22.6, thrombin 1536 18.9 and hK5 inh 36.9.
`CC1(C)Cc2ccccc2-c2nc(NCCCO)[nH]c(=O)c21` gave S1P3 antag -5.9, FXIa inh -7.5, FXIIa inh 1536 -8.3, thrombin 1536 -11.7 and hK5 inh -8.8.
COc1ccc(N2CCN(S(=O)(=O)c3ccc(C(=O)NC4CCCC4)cc3)CC2)cc1 was read as FXIa inh 8.1, FXIIa inh 1536 46.5*, Redox H2O2 prof 4.1, thrombin 1536 -4.0 and hK5 inh 6.1.
For Cc1nn(C)c2ncc(C(=O)c3cc(F)ccc3O)cc12 the results were FXIa inh 0.0, FXIIa inh 1536 8.6, Redox H2O2 prof 0.1, thrombin 1536 -4.7 and hK5 inh 4.0.
For CC(=O)Nc1ccc(S(=O)(=O)Nc2cccc(NC(=O)c3ccco3)c2)cc1 the results were S1P3 antag -5.2, FXIa inh -4.1, FXIIa inh 1536 1.3, Redox H2O2 prof -2.2, thrombin 1536 -8.2 and hK5 inh -3.0.
`CC(C)(CO)NC(=S)NCc1ccco1` gave S1P3 antag -3.9, FXIa inh 0.7, FXIIa inh 1536 7.0, thrombin 1536 -2.6 and hK5 inh 100.3*.
`CCN(CC)c1cc(C)c2cc(NC(=O)CNC(C)=O)ccc2n1` gave FXIa inh -7.6, FXIIa inh 1536 -6.6, Redox H2O2 prof -0.2, thrombin 1536 0.1 and hK5 inh 141.6*.
CC(NC(=O)c1ccc(C(C)(C)C)cc1)C(=O)O (stereo not drawn) was read as FXIa inh -12.2, FXIIa inh 1536 -13.1, Redox H2O2 prof 2.0, thrombin 1536 3.4 and hK5 inh -26.4.
`COc1ccc2[nH]c(=O)c3c(c2c1)OC(C)(C)C=C3` gave S1P3 antag 66.9*, FXIa inh -6.1, FXIIa inh 1536 -10.6, Redox H2O2 prof -3.5, thrombin 1536 -1.6 and hK5 inh 3.0.
For C=CCNc1nc(NC(C)(C)CO)nc(OC)n1 the results were FXIa inh 46.0*, FXIIa inh 1536 30.4, Redox H2O2 prof 0.6, thrombin 1536 -0.2 and hK5 inh -8.7.
Screening CCOC(=O)c1sc(N)c(C#N)c1CSc1nc2ccc(C)cc2[nH]1 returned FXIa inh 0.5, FXIIa inh 1536 11.4, Redox H2O2 prof 0.4, thrombin 1536 4.5 and hK5 inh 40.0*.
CCC(=O)NC(=S)Nc1cccc(NC(=O)c2ccccc2)c1 was read as S1P3 antag 9.9, FXIa inh 35.2, FXIIa inh 1536 34.6, Redox H2O2 prof 1.1, thrombin 1536 40.4* and hK5 inh 21.5.
CCc1nc2sccc2c(=O)[nH]1 was read as S1P3 antag 5.3, FXIa inh 31.9, FXIIa inh 1536 23.1, Redox H2O2 prof -0.2, thrombin 1536 44.2* and hK5 inh 55.9*.
`O=c1[nH]c2ccc(Cl)cc2c(-c2ccccc2)c1N1CCOCC1` gave S1P3 antag -18.9, FXIa inh 12.9, FXIIa inh 1536 27.7, Redox H2O2 prof -2.4, thrombin 1536 42.6* and hK5 inh 30.1.
`CC[C@@H](C)C(NC(=O)OC(C)(C)C)c1cn([C@@H](Cc2ccc(O)cc2)C(=O)N2CCN(C(=O)OC(C)(C)C)CC2)nn1` (stereo partly drawn) gave S1P3 antag 1.0, FXIa inh 11.6, FXIIa inh 1536 15.8, Redox H2O2 prof 0.0, thrombin 1536 15.4 and hK5 inh 17.1.
Screening O=C1C2CCCN2C(c2cccc(F)c2)N1c1cccc(Cl)c1 (stereo not drawn) returned S1P3 antag 68.1*, FXIa inh 2.2, FXIIa inh 1536 14.6, Redox H2O2 prof -2.1, thrombin 1536 -3.5 and hK5 inh -6.1.
Screening Cc1nc(CNC(=O)CC2C(=O)NCCN2Cc2cccc(Oc3ccccc3)c2)cs1 (stereo not drawn) returned S1P3 antag -7.2, FXIa inh -2.2, FXIIa inh 1536 -2.0, Redox H2O2 prof 0.7 and thrombin 1536 -2.6.
Screening CC1CN(S(=O)(=O)c2ccc(C(=O)Nc3nnc(-c4ccc5c(c4)CCCC5)o3)cc2)CC(C)O1 (stereo not drawn) returned S1P3 antag 84.3*, FXIa inh -3.7, FXIIa inh 1536 5.6, Redox H2O2 prof -0.9, thrombin 1536 0.7 and hK5 inh -81.4.
O=c1[nH]c(/C(Cl)=C/c2cccc(F)c2)nc2cc(C(F)(F)F)ccc12 was read as S1P3 antag 5.3, FXIa inh -1.0, FXIIa inh 1536 12.4, Redox H2O2 prof -0.8, thrombin 1536 -5.1 and hK5 inh -0.5.
Screening C=C(C)CN(CC)C(=O)CC1C(=O)NCCN1CC(C)(C)C (stereo not drawn) returned S1P3 antag -12.4, FXIa inh 4.1, FXIIa inh 1536 6.2, thrombin 1536 44.1* and hK5 inh 0.8.
Screening COCc1c(C(=O)OCc2nc(N)nc(Nc3ccccc3C)n2)oc2ccccc12 returned S1P3 antag 16.7, FXIa inh 32.4, FXIIa inh 1536 51.3*, Redox H2O2 prof 2.3, thrombin 1536 -2.4 and hK5 inh 4.5.
Screening O=S(=O)(c1ccc(S(=O)(=O)N2CCCC2)cc1)N1CCCCCC1 returned S1P3 antag -22.6, FXIa inh 19.4, FXIIa inh 1536 44.4*, Redox H2O2 prof -1.8, thrombin 1536 -6.6 and hK5 inh -14.3.
`Cc1cc(NC(=O)COc2ccccc2C)no1` gave S1P3 antag -3.2, FXIa inh -1.3, FXIIa inh 1536 12.0, Redox H2O2 prof 0.1, thrombin 1536 -5.9 and hK5 inh 1.6.

Assay outcomes (PubChem)
